The values that follow come from ChEMBL document CHEMBL5661977, “BI 6727, a Polo-like kinase inhibitor with improved pharmacokinetic profile and broad antitumor activity” (Clin Cancer Res, 2009).

The source made the active and inactive calls. The rule behind the calls is not given here.

A short description of data set [1]: Cmax in Wistar rat at 10 mg/kg, iv by HPLC-MS/MS analysis. Format: ADME, organism-based. The conditions noted are these: in vivo. The gist of the method:
(§1)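 Male Wistar Crl:WI (Han) rats, n = 4, given a single 5-min i.v. infusion. BI 6727 measured in EDTA plasma at various times after the infusion started, by HPLC-MS/MS with internal standard. Parameters came from noncompartmental analysis. Terminal half-life was taken from the last two time points after i.v. dosing.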

The nature of data set [2]: Drug uptake in human HCT-116 cells xenografted in BomTac:NMRI-Foxn1nu mouse at 35 mg/kg, iv measured after 168 hrs by HPLC-MS/MS analysis. Format: ADME, organism-based, Neoplasm. Conditions: tumour (HCT-116 xenograft). In short, it runs like this:
(§2)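 Female nude mice bearing s.c. HCT 116 xenografts (2 × 10⁶ cells), n = 3 per time point, given a single i.v. dose. Tumor, organs and EDTA plasma collected at 1, 8, 24, 48, 96 and 168 h. Tissue extracts and plasma analysed by HPLC-MS/MS. Tissue nmol/mg converted to nmol/L assuming density 1.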
On the technique in general: A xenograft is tissue or cells of one species grown in another, often human tumour cells in immunodeficient mice.

Data set [3] is described as follows: Drug uptake in human HCT-116 cells xenografted in BomTac:NMRI-Foxn1nu mouse plasma at 35 mg/kg, iv measured after 168 hrs by HPLC-MS/MS analysis. Type of data set: ADME, organism-based. The gist of the method: as §2
The test system of data set [4] is HCT-116. In words: Antitumor activity against human HCT-116 cells xenografted in BomTac:NMRI-Foxn1nu mouse assessed as tumor regression at 15 mg/kg, iv administered twice a week on consecutive days. Format: functional, organism-based. The gist of the method: (§3)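 Female nude mice bore s.c. HCT 116 (2×10^6 cells), NCI-H460 (1×10^6 cells) or serially transplanted CXB1 tumor pieces. At ~50–100 mm³, mice were randomized into groups of 10 and dosed i.v. (0.1 N HCl/saline) or by gavage (0.5% hydroxyethyl-cellulose) at 10 mL/kg. Calipers read thrice weekly, volume = length×width²×π/6. T/C from median volumes on the last day.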

Data set [5] deals with HCT-116. The data set is described as follows: Antitumor activity against human HCT-116 cells xenografted in BomTac:NMRI-Foxn1nu mouse assessed as T/C at 20 mg/kg, iv administered once a week upto 6 weeks relative to control. Type of data set: functional. In short, it runs like this:
as §3

Data set [6] in a line: Antitumor activity against human CXB1 cells xenografted in BomTac:NMRI-Foxn1nu mouse assessed as T/C at 15 mg/kg, iv administered twice a week upto 6 weeks relative to control. Format: functional, CXB1 cell. In short, it runs like this: as §3
The test system of data set [7] is NCI-H460. The data set is described as follows: Antimitotic activity against human NCI-H460 cells assessed as G2-M arrest with apoptosis at 100 nmol/L incubated for 24 hrs by PI staining based flow cytometric analysis. Format: functional, cell-based. In short, it runs like this:
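Log-phase NCI-H460 cells were treated with 0.1% DMSO or inhibitor (dose series for 24 h; 100 nmol/L time course at 0, 24, 48, 72 h). Cells were fixed in 80% ethanol, permeabilized with 0.25% Triton X-100 for 5 min, then given 0.1% RNase plus 10 µg/mL propidium iodide for 20 min at RT. DNA content was read by flow cytometry.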
(In general: A flow cytometer gives signals particle by particle.)

Data set [8] relates to HCT-116. In words: Antitumor activity against human HCT-116 cells xenografted in BomTac:NMRI-Foxn1nu mouse assessed as tumor regression at 20 mg/kg, iv administered twice a week on consecutive days. Type of data set: functional, organism-based. The gist of the method: as §3
For data set [9], the system named is HCT-116. In words: Antitumor activity against human HCT-116 cells xenografted in BomTac:NMRI-Foxn1nu mouse assessed as […] in tumor size at 20 mg/kg, iv administered twice a week on consecutive days. Type of data set: functional, organism-based.
In data set [10] the test system is HCT-116. The data set is described as follows: Antitumor activity against human HCT-116 cells xenografted in BomTac:NMRI-Foxn1nu mouse assessed as the number of apoptotic cells in small intestine at 40 mg/kg, iv. Type of data set: functional, organism-based. The gist of the method: (§4)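 Female nude mice bore s.c. HCT 116 tumors (~200 mm³) and received a single i.v. 40 mg/kg dose or vehicle (n=3 per group per time). Tumor, small intestine and large intestine were taken at 6, 24 and 48 h. Frozen sections were stained for pSer10 histone H3 (immunoperoxidase) or by TUNEL. Positive area was calculated as % of tumor cell area; Student's t test.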

Data set [11] is described as follows: Volume of distribution at steady state in Wistar rat at 10 mg/kg, iv by HPLC-MS/MS analysis. Format: ADME, organism-based. The conditions noted are these: in vivo, read-out: Vdss. The gist of the method: as §1
A short description of data set [12]: AUC (0 to infinity) in Wistar rat at 10 mg/kg, iv by HPLC-MS/MS analysis. Format: ADME, organism-based. The conditions noted are these: in vivo. In short, it runs like this: (§5)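 Single i.v. dose: male Wistar rats (n=4) by 5-min infusion, female nude mice (n=3). EDTA plasma was sampled at various times and extracted with internal standard, NaOH, methanol/formic acid and acetonitrile. Analysis by LC-MS/MS (ESI+, C18, ammonium acetate pH 4.0/acetonitrile gradient). Noncompartmental parameters; AUC by trapezoidal rule.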

Data set [13] in a line: AUC (0 to infinity) in BomTac:NMRI-Foxn1nu mouse at 35 mg/kg, iv by HPLC-MS/MS analysis. Format: ADME, organism-based. The conditions noted are these: in vivo. In short, it runs like this: as §5
Data set [14] is described as follows: Oral bioavailability in Wistar rat at 30 mg/kg by HPLC-MS/MS analysis. The conditions noted are these: in vivo. Type of data set: ADME, organism-based. The gist of the method:
(§6)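 Single oral gavage of BI 6727 suspended in 0.5% hydroxyethyl-cellulose (10 mL/kg) to female nude mice or male Wistar rats. EDTA plasma levels measured over time by HPLC-MS/MS with internal standard. AUC0-24 by trapezoidal rule. Parameters from noncompartmental analysis.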

Data set [15] is described as follows: AUC (0 to 24 hrs) in human HCT-116 cells xenografted in BomTac:NMRI-Foxn1nu mouse at 15 mg/kg, iv administered twice a week upto 6 weeks by HPLC-MS/MS analysis. Type of data set: ADME, organism-based. Conditions: in vivo, 1008 h.
Data set [16] in a line: AUC (0 to 24 hrs) in human HCT-116 cells xenografted in BomTac:NMRI-Foxn1nu mouse at 7 mg/kg, po administered daily upto 6 weeks by HPLC-MS/MS analysis. Type of data set: ADME, organism-based. Conditions: in vivo, 1008 h.
Data set [17] has as its system HCT-116. In words: Antitumor activity against human HCT-116 cells xenografted in BomTac:NMRI-Foxn1nu mouse assessed as tumor growth delay at 25 mg/kg, iv administered twice a week on consecutive days. Format: functional, organism-based. In short, it runs like this:
as §3

A further data set deals with Mus musculus. In words: Antitumor against human CXB1 cells xenografted in BomTac:NMRI-Foxn1nu mouse assessed as suppression in tumor growth at 15 mg/kg, iv administered once a week on consecutive days. Type of data set: functional, organism-based. Conditions: CXB1 cell, in the assay text read “twice a week” for “once a week”. The gist of the method:
as §3

Data set [18] in a line: Tmax in BomTac:NMRI-Foxn1nu mouse at 50 mg/kg, po by HPLC-MS/MS analysis. The conditions noted are these: in vivo. Type of data set: ADME, organism-based. In short, it runs like this:
as §6

Data set [19] is described as follows: AUC (0-24hrs) in Wistar rat at 30 mg/kg, po by HPLC-MS/MS analysis. Type of data set: ADME, organism-based. The conditions noted are these: in vivo. The gist of the method:
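Single oral dose to female nude mice or male Wistar rats. EDTA plasma was collected over 24 h and quantified by LC-MS/MS after extraction with internal standard. AUC0-24 was calculated from the concentration-time profile by the trapezoidal rule using noncompartmental analysis.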

Data set [20] relates to HCT-116. The data set is described as follows: Antitumor activity against human HCT-116 cells xenografted in BomTac:NMRI-Foxn1nu mouse assessed as the number of apoptotic cells in large intestine at 40 mg/kg, iv. Type of data set: functional, organism-based. In short, it runs like this: as §4
Data set [21] has as its system NCI-H460. The data set is described as follows: Induction of apoptosis in human NCI-H460 cells assessed as conversion of cleaved PRAP protein to fragment at 100 nmol/L incubated for 48 hrs by westernblot analysis. Format: functional, cell-based. In short, it runs like this: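 Exponentially growing NCI-H460 cells treated with compound or DMSO control for 24 or 48 h, then harvested. Cleaved PARP fragment detected by Western blot.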

As a reminder, the Cmax is the maximum level reached in the sampled fluid or tissue. The term T/C denotes the ratio of treated to control. The AUC(0-inf) is total exposure, with the tail of the curve extrapolated. Read a high AUC(0-inf) as high exposure. By bioavailability is commonly meant dose-corrected exposure relative to a reference, in per cent. Read a low bioavailability as poor availability. For orientation: AUC means concentration integrated over time. Low values mean less exposure, high ones more exposure. Usually Tmax stands for the time from dosing to the highest level. Broadly, the AUC(0-t) is the area under the concentration-time curve up to a stated or last time point. The low end stands for low exposure, the high end for high exposure. For the molecule `CC[C@@H]1C(=O)N(C)c2cnc(Nc3ccc(C(=O)N[C@H]4CC[C@H](N5CCN(CC6CC6)CC5)CC4)cc3OC)nc2N1C(C)C` [VOLASERTIB], in data set [1], the highest concentration (Cmax) was found to be 11.9 µM. Further, the concentration at 168 h in data set [2] worked out at 4 µM; in data set [3] it was 0.008 µM. Besides, the outcome with HCT-116 [4], with NCI-H460 [7], with HCT-116 [8], in the data set on HCT-116 [9], with HCT-116 [17] and with Mus musculus was Active. The result in the data set on NCI-H460 [21] was Active. Further, the values for the T/C (with HCT-116 [5]; in [6]) were 9% and 12%, respectively. For the same molecule, the result in the data set with HCT-116 [10] and in the data set on HCT-116 [20] was inactive. For the same molecule, in data set [11], the Vd was determined as 22 L/kg. Further, the values for the area under the curve AUC(0-inf) in data set [12] and in data set [13] were 30 µM·h and 100 µM·h, respectively. In [14], this molecule registered a bioavailability of 55%. Besides, the AUC in data set [15] was 37 µM·h; in data set [16] it was 44 µM·h. Moreover, the Tmax in [18] came to 1.7 h. This molecule came in with an AUC(0-t) in data set [19] of 34 µM·h.
